Experimental data taken from ChEMBL document CHEMBL1149345, “Pyrrolo[1,2-b][1,2,5]benzothiadiazepines (PBTDs): A new class of agents with high apoptotic activity in chronic myelogenous leukemia K562 cells and in cells from patients at onset and who were imatinib-resistant” (2006).
Active and inactive are the calls of the source. No cut-off for these calls is given here.

Legend:
[1] = test system: K562; assay: Apoptotic activity against human K562 cell line at 10 uM after 8 hrs; format: functional
Summary of the method: (§1)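 K562 cells exposed at 10 µM for 8, 16, 24 and 48 h, run alongside imatinib reference and untreated control cells. Result is % apoptosis as mean ± SD of triplicate experiments. Morphology (chromatin condensation, micronuclei, vacuolization) checked by electron microscopy.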

[2] = test system: K562; assay: Apoptotic activity against human K562 cell line at 10 uM after 24 hrs; format: functional; summary of the method: as §1
[3] = test system: K562; assay: Apoptotic activity against human K562 cell line at 10 uM after 48 hrs; format: functional; summary of the method: as §1
[4] = test system: K562; assay: Apoptotic activity against human K562 cell line at 10 uM after 16 hrs; format: functional; summary of the method: as §1
[5] = test system: K562; assay: Decrease in procaspase 8 expression in human K562 cells by Western blot; format: functional, cell-based
Summary of the method: (§2)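 Lysates of treated K562 cells taken after 24 h. Procaspase-8 and procaspase-9 immunoreactive bands assessed by Western blot.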

[6] = species on record: Homo sapiens; assay: Apoptotic activity against peripheral blood cells of CML affected human (27-83 yrs) at onset phase at 10 uM after 24 hrs; format: functional
Summary of the method: (§3)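 Bone marrow or peripheral blood cells harvested from 12 consecutive CML patients at onset. Cells cultured in vitro and treated at 10 µM for 24 and 48 h. Read-out by DNA fragmentation assay as % apoptosis.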

[7] = test system: K562; assay: Decrease in procaspase 9 expression in human K562 cells by Western blot; format: functional, cell-based; summary of the method: as §2
[8] = species on record: Homo sapiens; assay: Apoptotic activity against peripheral blood cells of imatinib-resistant CML affected human (38-70 yrs) at blast crisis phase at 10 uM after 24 hrs; format: functional
Summary of the method: (§4)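 Peripheral blood cells taken from 2 CML patients in blast crisis that evolved under imatinib treatment. Cells cultured in vitro and exposed at 10 µM for 24 and 48 h. Apoptosis scored as % by DNA fragmentation assay.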

[9] = species on record: Homo sapiens; assay: Apoptotic activity against peripheral blood cells of CML affected human (27-83 yrs) at onset phase at 10 uM after 48 hrs; format: functional; summary of the method: as §3
[10] = species on record: Homo sapiens; assay: Apoptotic activity against peripheral blood cells of imatinib-resistant CML affected human (38-70 yrs) at blast crisis phase at 10 uM after 48 hrs; format: functional; summary of the method: as §4
[11] = test system: K562; assay: BCR-ABL inactivation-independent inhibition of […]-induced apoptosis in human K562 cell at 10 uM by Western blot; format: functional, cell-based

CCOC(=O)C1c2cccn2S(=O)(=O)c2ccccc2N1C(=O)c1ccc(F)cc1 (racemic)
Activity [1]: 45.3%
Activity [2]: 81%
Activity [3]: 92%
Activity [4]: 67.6%

CCOC(=O)[C@@H]1c2cccn2S(=O)(=O)c2ccccc2N1C(=O)c1ccc(C)cc1
Activity [1]: 38%
Activity [2]: 71.6%
Activity [3]: 86.2%
Activity [4]: 63%

CCOC(=O)CC1c2cccn2S(=O)(=O)c2ccccc2N1C(=O)c1ccc(F)cc1 (racemic)
Activity [1]: 44.6%
Activity [2]: 79%
Activity [3]: 90.7%
Activity [4]: 66.3%

O=C(O)C1Nc2ccccc2S(=O)(=O)n2cccc21 (racemic)
Activity [1]: 4.8%
Activity [2]: 6.8%
Activity [3]: 6.2%
Activity [4]: 5.7%

Cc1ccc(NC(=O)c2ccc(CN3CCN(C)CC3)cc2)cc1Nc1nccc(-c2cccnc2)n1 [IMATINIB]
Activity [1]: 66.7%
Activity [2]: 71%
Activity [3]: 71.2%
Activity [4]: 70%

CCOC(=O)C1c2cccn2S(=O)(=O)c2ccccc2N1C(=O)c1ccccc1 (racemic)
Activity [1]: 45%
Activity [2]: 80%
Activity [3]: 89.6%
Activity [4]: 66.6%

CCOC(=O)C1Nc2ccccc2S(=O)(=O)n2cccc21 (racemic)
Activity [5]: Active
Activity [6]: 50%
Activity [7]: inactive
Activity [1]: 34%
Activity [2]: 76.3%
Activity [8]: 40%
Activity [9]: 70%
Activity [3]: 89.7%
Activity [10]: 60%
Activity [11]: Active
Activity [4]: 61.3%

CCOC(=O)[C@@H]1Nc2ccccc2S(=O)(=O)n2cccc21
Activity [1]: 20.5%
Activity [2]: 63.2%
Activity [3]: 80.3%
Activity [4]: 48.4%

CCOC(=O)CC1c2cccn2S(=O)(=O)c2ccccc2N1C(=O)c1cccc2ccccc12 (racemic)
Activity [1]: 47%
Activity [2]: 80%
Activity [3]: 92.6%
Activity [4]: 69%

O=S1(=O)c2ccccc2NC(CO)c2cccn21 (racemic)
Activity [1]: 5.3%
Activity [2]: 19.6%
Activity [3]: 23%
Activity [4]: 19.3%

CCOC(=O)CC1c2cccn2S(=O)(=O)c2ccccc2N1C(=O)c1ccc(Cl)cc1 (racemic)
Activity [1]: 43%
Activity [2]: 78%
Activity [3]: 90%
Activity [4]: 65.5%

CCOC(=O)CC1c2cccn2S(=O)(=O)c2ccccc2N1C(=O)c1ccc(C)cc1 (racemic)
Activity [1]: 45%
Activity [2]: 74.3%
Activity [3]: 87.6%
Activity [4]: 67.6%

CCOC(=O)[C@H]1Nc2ccccc2S(=O)(=O)n2cccc21
Activity [1]: 26.6%
Activity [2]: 69%
Activity [3]: 86.2%
Activity [4]: 53.8%

CCOC(=O)C1c2cccn2S(=O)(=O)c2ccccc2N1C(=O)c1cccc2ccccc12 (racemic)
Activity [1]: 43.7%
Activity [2]: 77%
Activity [3]: 87.6%
Activity [4]: 66%

CCOC(=O)CC1c2cccn2S(=O)(=O)c2ccccc2N1C(=O)c1ccccc1 (racemic)
Activity [1]: 45.3%
Activity [2]: 79.5%
Activity [3]: 92.3%
Activity [4]: 68%

CCOC(=O)[C@H]1c2cccn2S(=O)(=O)c2ccccc2N1C(=O)c1ccc(C)cc1
Activity [1]: 33.1%
Activity [2]: 67.6%
Activity [3]: 81.8%
Activity [4]: 57.8%

CCOC(=O)C1c2cccn2S(=O)(=O)c2ccccc2N1C(=O)c1ccc(Cl)cc1 (racemic)
Activity [1]: 44.3%
Activity [2]: 79.7%
Activity [3]: 91.7%
Activity [4]: 67%

CCOC(=O)C1c2cccn2S(=O)(=O)c2ccccc2N1C(=O)c1ccc(C)cc1 (racemic)
Activity [5]: inactive
Activity [6]: 55%
Activity [1]: 45.6%
Activity [2]: 79.6%
Activity [8]: 55%
Activity [9]: 78%
Activity [3]: 91.7%
Activity [10]: 78%
Activity [11]: Active
Activity [4]: 67.6%

CCOC(=O)CC1Nc2ccccc2S(=O)(=O)n2cccc21 (racemic)
Activity [1]: 29.3%
Activity [2]: 72%
Activity [3]: 88.3%
Activity [4]: 53%

O=C(O)CC1Nc2ccccc2S(=O)(=O)n2cccc21 (racemic)
Activity [1]: 4.5%
Activity [2]: 6.4%
Activity [3]: 6.1%
Activity [4]: 5.5%
